Calls of active or inactive are those of the source. The rule behind the calls is not given here.
Experiments:
Anthrax toxin receptor 2 = Anthrax toxin receptor 2 (Homo sapiens, UniProt P58335, C175A/R40C); assay: Inhibition of CMG2 (40 to 217) C175A and R40C double mutant (unknown origin) interaction to full length PA E733C mutant expressed in Escherichia coli by FRET assay
[1] = Cmax in C57BL/6J mouse at 20 mg/kg, ip after 6 to 24 hrs; assay type: ADME, organism-based; parameters: dose 20 mg/kg, route intraperitoneal; conditions: in vivo
Mus musculus [2] = assay: Toxicity in C57BL/6J mouse assessed as behavioral abnormalities at 20 mg/kg, po or 10 mg/kg, ip measured on day 5; assay type: organism-based; conditions: in vivo
Mus musculus [3] = assay: Toxicity in C57BL/6J mouse assessed as hunched posture at 20 mg/kg, po or 10 mg/kg, ip measured on day 5; assay type: organism-based; conditions: in vivo
Mus musculus [4] = assay: Toxicity in C57BL/6J mouse assessed as weight loss at 20 mg/kg, po or 10 mg/kg, ip measured on day 5; assay type: organism-based; conditions: in vivo
Mus musculus [5] = assay: Antiangiogenic activity in C57BL/6J mouse assessed as bFGF-induced angiogenesis at 20 mg/kg, po or 10 mg/kg, ip measured on day 5 by corneal micropocket assay; assay type: functional, organism-based; conditions: Cornea
In short: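 bFGF pellet (80 ng) implanted in cornea; groups of five mice dosed daily from implantation day, either 20 mg/kg by oral gavage in 5% ethanol or 10 mg/kg/day IP in 2.5% DMSO/5% Cremaphor EL/5% Tween-80/7.5% N-methyl-2-pyrrolidone/0.9% NaCl; vehicle-only controls. Vascular response area measured by slit lamp on postoperative day 5, typically 10 eyes per group.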

[6] = Cytotoxicity against HMVEC at 1 to 30 uM after 24 to 72 hrs by fluorescence assay; conditions: human
In short: (§1)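 HMVEC-d (EGM-2, before passage 7) seeded at 2000 cells/well, medium swapped after attachment for EGM-2 ± compound; grown 1 or 3 days, then quantified by Cyquant fluorescence. Fold-proliferation = experimental readout / day-0 ethanol-fixed wells; normalized to untreated wells. Four independent experiments, n=4 wells each; t-test with Bonferroni correction.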

[7] = Cytostatic toxicity against HMVEC at 1 to 30 uM after 24 to 72 hrs by fluorescence assay; conditions: human; in short: as §1
[8] = Antiangiogenic activity in HMVEC assessed as inhibition of endothelial cell migration after 4 hrs by stereomicroscopic analysis; assay type: functional, cell-based; conditions: Homo sapiens
In short: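 HMVEC-d (EGM-2, used before passage 7) resuspended in EBM with 0.1% BSA, 20,000 cells on fibronectin-coated 8.0 μm-pore polycarbonate transwells; migration toward full (5%) serum media ± compound for 4 h. Non-migrated cells swabbed off, membranes fixed and Diff-Quick stained. Data normalized to untreated control; two independent experiments, n=3 each; IC50 from binding isotherm fit.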

Anthrax toxin receptor 2, sequence (P58335 34-489 R40C/C175A limits assumed): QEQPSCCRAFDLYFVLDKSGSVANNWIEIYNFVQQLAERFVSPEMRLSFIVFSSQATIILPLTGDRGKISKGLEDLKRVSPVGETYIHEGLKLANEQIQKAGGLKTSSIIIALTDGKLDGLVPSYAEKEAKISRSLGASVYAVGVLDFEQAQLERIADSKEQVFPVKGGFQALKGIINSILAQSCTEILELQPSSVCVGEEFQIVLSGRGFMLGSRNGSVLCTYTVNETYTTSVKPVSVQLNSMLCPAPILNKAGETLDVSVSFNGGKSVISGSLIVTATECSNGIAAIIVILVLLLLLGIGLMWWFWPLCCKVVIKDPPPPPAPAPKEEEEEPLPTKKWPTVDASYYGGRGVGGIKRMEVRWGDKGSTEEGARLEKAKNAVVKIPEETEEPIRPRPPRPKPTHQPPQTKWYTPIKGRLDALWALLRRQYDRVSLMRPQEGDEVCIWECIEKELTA

Row | SMILES | IC50 (Anthrax toxin receptor 2) [µM] | further results
1 | O=c1c(O)c(-c2ccc(O)c(O)c2)oc2cc(O)cc(O)c12 [QUERCETIN] | > 300 | 
2 | COc1cc(/C=C/C(=O)CC(=O)/C=C/c2ccc(O)c(OC)c2)ccc1O [CURCUMIN] | > 300 | 
3 | O=C(O)c1cc(O)c(O)c(O)c1 [GALLIC ACID] | > 300 | 
4 | NCCc1ccc(O)c(O)c1 [DOPAMINE] | > 300 | 
5 | COc1cc(C(=O)O)ccc1O [VANILLIC ACID] | > 300 | 
6 | COC(=O)c1cc(O)c(O)c(O)c1 [GALLIC ACID METHYL ESTER] | > 300 | 
7 | COC(=O)c1ccc(O)c(O)c1 [METHYL PROTOCATECHUATE] | > 300 | 
8 | Oc1cc(O)c2c(c1)O[C@H](c1ccc(O)c(O)c1)[C@H](O)C2 [(-)-EPICATECHIN] | > 300 | 
9 | O=C(O)c1ccc(O)c(O)c1 [PROTOCATECHUIC ACID] | > 300 | 
10 | O=C(OC[C@H]1O[C@@H](OC(=O)c2cc(O)c(O)c(O)c2)[C@H](OC(=O)c2cc(O)c(O)c(O)c2)[C@@H](OC(=O)c2cc(O)c(O)c(O)c2)[C@@H]1OC(=O)c1cc(O)c(O)c(O)c1)c1cc(O)c(O)c(O)c1 [PENTAGALLOYL GLUCOSE] | 0.3 | Cmax [1]: < 1 µM; Activity (Mus musculus [2]): Non-toxic; Activity (Mus musculus [3]): Non-toxic; Activity (Mus musculus [4]): Non-toxic; inhibition (Mus musculus [5]): Active; Activity [6]: Non-toxic; Activity [7]: Non-toxic; IC50 [8]: 0.82 µM
11 | O=C(O)CCc1ccc(O)c(O)c1 [DIHYDROCAFFEIC ACID] | > 300 | 
12 | Oc1cc(O)c2c(c1)O[C@H](c1cc(O)c(O)c(O)c1)[C@H](O)C2 [EPIGALLOCATECHIN] | > 300 | 
13 | O=C(O)/C=C/c1ccc(O)c(O)c1 [CAFFEIC ACID] | > 300 | 
14 | CCCOC(=O)c1cc(O)c(O)c(O)c1 [PROPYL GALLATE] | > 300 | 
15 | O=C(OC[C@H]1O[C@@H](OC(=O)c2cc(O)c(O)c(OC(=O)c3cc(O)c(O)c(O)c3)c2)[C@H](OC(=O)c2cc(O)c(O)c(OC(=O)c3cc(O)c(O)c(O)c3)c2)[C@@H](OC(=O)c2cc(O)c(O)c(OC(=O)c3cc(O)c(O)c(O)c3)c2)[C@@H]1OC(=O)c1cc(O)c(O)c(OC(=O)c2cc(O)c(O)c(O)c2)c1)c1cc(O)c(O)c(OC(=O)c2cc(O)c(O)c(O)c2)c1 [TANNIC ACID] | > 300 | 
16 | O=c1c(O)c(-c2cc(O)c(O)c(O)c2)oc2cc(O)cc(O)c12 [MYRICETIN] | > 300 | 

Source: ChEMBL document CHEMBL2321858, “1,2,3,4,6-Penta-O-galloyl-β-D-glucopyranose inhibits angiogenesis via inhibition of capillary morphogenesis gene 2” (J Med Chem, 2013)
